Experimental data collected from several papers.
Cell line: PC-3
Read-out: cell growth or viability

| Structure (SMILES) | assay | conditions | IC50 |
| --- | --- | --- | --- |
| COc1cc2ncnc(Nc3ccc(F)c(Cl)c3)c2cc1NC(=O)N/N=C/c1cccn1CCN1CCCC1 | MTT | 72 h | 1.24 µM |
| Cc1cc(C)cc(COc2cc3c(cc2OCc2cc(C)cc(C)c2)[C@H]2C[C@](O)(Cc4cn(Cc5ccc(Cl)c(Cl)c5)nn4)C[C@H](C)N2CC3)c1 | MTT |  | 0.381 µM |
| COc1cc(Nc2nccc(-c3cnn4nc(OC)ccc34)n2)cc(C(F)(F)F)c1 | ATP luminescence |  | 0.37 µM |
| COc1ccnc(COc2ccc(NC(=O)Nc3cc(F)cc(F)c3)cc2)c1OC | MTT | 72 h | > 100 µM |
| [Cl-].[Cl-].[Cl-].[Fe+3] | resazurin | 72 h | 4800 µM |
| CC(C)c1n[nH]c2c(Nc3ccccc3)nc(CNCc3ccccc3)cc12 | MTS | 48 h | 5.8 µM |
| COc1cc2ncnc(Nc3ccc(F)c(Cl)c3)c2cc1NC(=O)N/N=C/c1cccn1CCN1CCOCC1 | MTT | 72 h | 0.82 µM |
| Cc1cc(C)cc(COc2cc3c(cc2OCc2cc(C)cc(C)c2)[C@H]2C[C@](O)(Cc4cn(Cc5ccc(O)cc5)nn4)C[C@H](C)N2CC3)c1 | MTT |  | 0.79 µM |
| COc1cc2ncnc(Nc3ccc(F)c(Cl)c3)c2cc1NC(=O)N/N=C/CN1CCOCC1 | MTT | 72 h | 3.3 µM |
| COc1ccc2c(N(C)c3ccc(/C(C)=N/OCCN)cc3)c3c(Cl)coc3nc2c1 | trypan blue | 72 h | 1.59 µM |
| COc1cccc2c1C(=O)c1c(O)c3c(c(O)c1C2=O)C[C@@](O)(C(=O)CO)C[C@@H]3O[C@H]1C[C@H](N)[C@H](O)[C@H](C)O1 | MTS | 48 h | 0.68 µM |
| COc1ccc(NC(=O)Nc2ccc(OCc3nccc(OC)c3OC)cc2)cc1 | MTT | 72 h | 46.4 µM |
| COc1ccc2c(c1OC)C(=O)O[C@@H]2[C@H]1c2c(c(Br)c3c(c2OC)OCO3)CCN1C | MTT | 48 h | 182 µM |
| CNC(=O)c1cc(Oc2ccc(NC(=O)Nc3ccc(Cl)c(C(F)(F)F)c3)cc2)ccn1 | MTT | 72 h | 3.6 µM |
| COC1=CC(=O)N(C(=O)[C@@H](CCC(Cl)(Cl)Cl)NC(=O)C(C)(C)C)[C@@H]1CCC(Cl)(Cl)Cl | resazurin | 72 h | 13 µM |
| C=CC(=O)Nc1ccc(CCn2cc(C[C@@]3(O)C[C@@H]4c5cc(OCc6cc(C)cc(C)c6)c(OCc6cc(C)cc(C)c6)cc5CCN4[C@@H](C)C3)nn2)cc1 | MTT |  | 0.252 µM |
| COc1cc2ncnc(Nc3ccc(F)c(Cl)c3)c2cc1NC(=O)N/N=C/c1cccn1CCCN(C)C | MTT | 72 h | 0.03 µM |
| Cc1cc(C)cc(COc2cc3c(cc2OCc2cc(C)cc(C)c2)[C@H]2C[C@](O)(Cc4cn(CC56CC7CC(CC(C7)C5)C6)nn4)C[C@H](C)N2CC3)c1 | MTT |  | 0.143 µM |
| COc1c(C)cnc(COc2ccc(NC(=O)Nc3ccc(Cl)c(C(F)(F)F)c3)cc2)c1C | MTT | 72 h | > 100 µM |
| C/C=C/C(=O)Nc1ccc(Cn2cc(C[C@@]3(O)C[C@@H]4c5cc(OCc6cc(C)cc(C)c6)c(OCc6cc(C)cc(C)c6)cc5CCN4[C@@H](C)C3)nn2)cc1 | MTT |  | 0.364 µM |

| Structure (SMILES) | assay | conditions | IC50 |
| --- | --- | --- | --- |
| COc1cc(Nc2nc(CNCc3ccccc3)cc3c(-c4ccccc4)n[nH]c23)cc(OC)c1OC | MTS | 48 h | 4.3 µM |
| Cc1cc(C)cc(COc2cc3c(cc2OCc2cc(C)cc(C)c2)[C@H]2C[C@](O)(Cc4cn(Cc5cccnc5)nn4)C[C@H](C)N2CC3)c1 | MTT |  | 0.638 µM |
| CCn1cnc2ccc(/C=C/C(=O)NO)cc2c1=O | SRB | 48 h | 7.04 µM |
| Cc1cc(C)cc(COc2cc3c(cc2OCc2cc(C)cc(C)c2)[C@H]2C[C@](O)(Cc4cn(Cc5ccc(S(C)(=O)=O)cc5)nn4)C[C@H](C)N2CC3)c1 | MTT |  | 0.223 µM |
| C[C@H]1O[C@@H](n2cc(F)c(=O)[nH]c2=O)[C@H](O)[C@@H]1O | CCK-8 | 48 h | > 50 µM |
| COc1ccnc(COc2ccc(NC(=O)Nc3ccc(F)cc3)cc2)c1OC | MTT | 72 h | 50.1 µM |
| CCCCCCCCCc1ccc(C(=O)Nc2cc(C)ccc2C(=O)OC)cc1 | MTT |  | > 120 µM |
| COc1c(C)cnc(COc2ccc(NC(=O)Nc3ccc(Cl)cc3)cc2)c1C | MTT | 72 h | 47.9 µM |
| COc1ccc(/C=C/c2cc(C)no2)cc1OC | MTT | 72 h | > 100 µM |
| Cc1c(OCC(F)(F)F)ccnc1COc1ccc(NC(=O)Nc2ccc(F)cc2)cc1 | MTT | 72 h | 60.2 µM |
| Cc1cc(C)cc(COc2cc3c(cc2OCc2cc(C)cc(C)c2)[C@H]2C[C@](O)(Cc4cn(CC5CCCCC5)nn4)C[C@H](C)N2CC3)c1 | MTT |  | 0.384 µM |
| CC(C)C(=O)Nc1ccc([N+](=O)[O-])c(C(F)(F)F)c1 | CCK-8 | 48 h | > 50 µM |
| CCN(CC)CCn1cccc1/C=N/NC(=O)Nc1cc2c(Nc3ccc(F)c(Cl)c3)ncnc2cc1OC | MTT | 72 h | 1.05 µM |
| N=C(Nc1ccccc1)c1cc2c(-c3ccccc3)n[nH]c2c(Nc2ccccc2)n1 | MTS | 48 h | 1.2 µM |
| CN1CCN(CCn2cccc2/C=N/NC(=O)Nc2cc3c(Nc4ccc(F)c(Cl)c4)ncnc3cc2O[C@H]2CCOC2)CC1 | MTT | 72 h | 1.89 µM |
| O=C(/C=C/c1ccc2ncn(Cc3ccccc3)c(=O)c2c1)NO | SRB | 48 h | 1.54 µM |
| O=C(N/N=C/c1cccn1CCCN1CCCCC1)Nc1cc2c(Nc3ccc(F)c(Cl)c3)ncnc2cc1O[C@H]1CCOC1 | MTT | 72 h | 0.15 µM |
| COc1cccc2c1C(=O)c1c(O)c3c(c(O)c1C2=O)C[C@@](O)(C(=O)CO)C[C@@H]3O[C@H]1C[C@H](N)[C@H](O)[C@H](C)O1 | MTT | 48 h | 0.629 µg/mL |
| O=C(N/N=C/c1cccn1CCN1CCOCC1)Nc1cc2c(Nc3ccc(F)c(Cl)c3)ncnc2cc1O[C@H]1CCOC1 | MTT | 72 h | 4.27 µM |
| COCCCOc1ccnc(COc2ccc(NC(=O)Nc3ccc(Cl)c(C(F)(F)F)c3)cc2)c1C | MTT | 72 h | > 100 µM |
